According to article PMC2940062 (Cancer, 2010):
Like-named read-outs stand apart in the source and are kept apart here.

Assays:
[1] = single-agent docetaxel, second line NSCLC; cited from earlier work
[2] = Docetaxel pharmacokinetics in plasma, day 1 of cycle 1; type: in vivo; conditions: human, intravenous
Procedure, shortened: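 Patients with advanced NSCLC got a 60-min i.v. docetaxel infusion on day 1, alongside oral everolimus (5 or 7.5 mg daily) and dexamethasone premedication (8 mg twice daily for 3 days, starting the day before). Peripheral venous blood was drawn into sodium heparin on cycle 1 day 1, centrifuged (4 °C, 3000 × g, 10 min), and plasma stored at −80 °C. Validated LC-MS/MS quantitation was used, with noncompartmental t1/2.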

[3] = test system: recurrent or refractory NSCLC; conditions: everolimus monotherapy; cited from earlier work
[4] = single agent; cited from earlier work
[5] = Everolimus pharmacokinetics in blood, cycle 1; type: in vivo, human; conditions: for AUC(0-t) / Cmax: human, whole blood, oral
Procedure, shortened: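 NSCLC patients; oral mTOR inhibitor daily on days 1–19 of 3-week cycles, with a 60-min i.v. co-drug infusion on day 1 and dexamethasone premedication. Cycle 1, days 1, 8 and 15: 2 mL venous blood into K-EDTA at 30 min pre-dose and 1, 2, 5, 8 and 24 h post-dose, frozen at −20 °C within 60 min.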

CC(=O)O[C@@]12CO[C@@H]1C[C@H](O)[C@@]1(C)C(=O)[C@H](O)C3=C(C)[C@@H](OC(=O)[C@H](O)[C@@H](NC(=O)OC(C)(C)C)c4ccccc4)C[C@@](O)([C@@H](OC(=O)c4ccccc4)[C@H]21)C3(C)C [Docetaxel, docetaxel]
incidence of fever with neutropenia [1]: 2–12% | half-life [2]: 9.4 ± 3.4 h | half-life ([2]; 60 mg/m2): 16.8 h | AUC(0-inf) ([2]; 60 mg/m2, AUC0-∞, Day 1, everolimus 5 mg/day, docetaxel 60 mg/m^2, n=1): 2.08 µM·h | Cmax ([2]; 60 mg/m2, Cmax, Day 1, everolimus 5 mg/day, docetaxel 60 mg/m^2, n=1): 1010 nM | half-life ([2]; 75 mg/m2): 8.74 h | AUC(0-inf) ([2]; 75 mg/m2, AUC0-∞, Day 1, everolimus 5 mg/day, docetaxel 75 mg/m^2, n=3, mean (SD)): 6.95 µM·h | AUC(0-inf) ([2]; 75 mg/m2, AUC0-∞, Day 1, everolimus 7.5 mg/day, docetaxel 75 mg/m^2, n=1): 7.3 µM·h | Cmax ([2]; 75 mg/m2, Cmax, Day 1, everolimus 5 mg/day, docetaxel 75 mg/m^2, n=3, mean (SD)): 1610 nM | recommended phase II dose (RP2D) (docetaxel day 1 every 3 weeks, in combination with everolimus): 60 mg/m^2

CO[C@H]1C[C@@H]2CC[C@@H](C)[C@@](O)(O2)C(=O)C(=O)N2CCCC[C@H]2C(=O)O[C@H]([C@H](C)C[C@@H]2CC[C@@H](OCCO)[C@H](OC)C2)CC(=O)[C@H](C)/C=C(\C)[C@@H](O)[C@@H](OC)C(=O)[C@H](C)C[C@H](C)/C=C/C=C/C=C/1C [Everolimus, everolimus]
response rate [3]: 5% | inter-patient variability in AUC [4]: 33% | recommended phase II dose (RP2D) (everolimus days 1-19 every 3 weeks, in combination with docetaxel): 5 mg PO daily | Everolimus exposure (mean AUC and Cmax) versus dose ([5]; 5 and 7.5 mg/day): increased proportionally with dose | AUC(0-t) ([5]; 60 mg/m2, AUC0-24, Day 1, everolimus 5 mg/day, docetaxel 60 mg/m^2, n=3, mean (SD)): 244 ng·h/mL | AUC(0-t) ([5]; 60 mg/m2, AUC0-24, Day 8, everolimus 5 mg/day, docetaxel 60 mg/m^2, n=3, mean (SD)): 329 ng·h/mL | AUC(0-t) ([5]; 60 mg/m2, AUC0-24, Day 15, everolimus 5 mg/day, docetaxel 60 mg/m^2, n=3, mean (SD)): 350 ng·h/mL | Cmax ([5]; 60 mg/m2, Cmax, Day 1, everolimus 5 mg/day, docetaxel 60 mg/m^2, n=3, mean (SD)): 37.7 ng/mL | Cmax ([5]; 60 mg/m2, Cmax, Day 15, everolimus 5 mg/day, docetaxel 60 mg/m^2, n=3, mean (SD)): 51 ng/mL | AUC(0-t) ([5]; 75 mg/m2, AUC0-24, Day 1, everolimus 5 mg/day, docetaxel 75 mg/m^2, n=10, mean (SD)): 330 ng·h/mL | AUC(0-t) ([5]; 75 mg/m2, AUC0-24, Day 1, everolimus 7.5 mg/day, docetaxel 75 mg/m^2, n=4, mean (SD)): 379 ng·h/mL | AUC(0-t) ([5]; 75 mg/m2, AUC0-24, Day 8, everolimus 5 mg/day, docetaxel 75 mg/m^2, n=6, mean (SD)): 336 ng·h/mL | AUC(0-t) ([5]; 75 mg/m2, AUC0-24, Day 15, everolimus 5 mg/day, docetaxel 75 mg/m^2, n=6, mean (SD)): 369 ng·h/mL | AUC(0-t) ([5]; 75 mg/m2, AUC0-24, Day 15, everolimus 7.5 mg/day, docetaxel 75 mg/m^2, n=1): 772 ng·h/mL | Cmax ([5]; 75 mg/m2, Cmax, Day 1, everolimus 5 mg/day, docetaxel 75 mg/m^2, n=10, mean (SD)): 22.4 ng/mL | Cmax ([5]; 75 mg/m2, Cmax, Day 8, everolimus 5 mg/day, docetaxel 75 mg/m^2, n=6, mean (SD)): 35.8 ng/mL | Cmax ([5]; 75 mg/m2, Cmax, Day 15, everolimus 5 mg/day, docetaxel 75 mg/m^2, n=6, mean (SD)): 37.8 ng/mL | Cmax ([5]; 75 mg/m2, Cmax, Day 15, everolimus 7.5 mg/day, docetaxel 75 mg/m^2, n=1): 102 ng/mL
